Measured values taken from ChEMBL document CHEMBL1150309, “Design, synthesis, and biological evaluation of thiophene analogues of chalcones” (Bioorg Med Chem, 2008).

What was measured:
HeLa = experiment: Antiproliferative activity against human HeLa cells after 2 days; assay type: functional, cell-based; details: 48 h
In short: (§1)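 Cells suspended at 300,000–500,000 cells/mL of culture medium and mixed 1:1 with dilutions of compound. Incubated 2 days at 37 °C, then cell number counted with a Coulter counter. IC50 is the concentration giving 50% inhibition of proliferation. Values are means from dose–response curves of at least three independent experiments.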

FM3A = experiment: Antiproliferative activity against mouse FM3A cells after 2 days; assay type: functional, cell-based; details: 48 h; in short: as §1
MOLT-4 = experiment: Antiproliferative activity against human MOLT4 cells after 2 days; assay type: functional, cell-based; details: MOLT-4, 48 h; in short: as §1
L1210 = experiment: Antiproliferative activity against mouse L1210 cells after 2 days; assay type: functional, cell-based; details: L1210, 48 h; in short: as §1
CCRF-CEM = experiment: Antiproliferative activity against human CEM cells after 2 days; assay type: functional, cell-based; details: 48 h; in short: as §1
Bos taurus = species: Bos taurus; experiment: Displacement of [3H]colchicine from bovine brain tubulin at 1 uM
In short: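 Bovine brain tubulin (1 µM) incubated with compound at 1 µM and [³H]colchicine at 5 µM. Result is reported as percent inhibition of colchicine binding.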

K562 [1] = experiment: Cell cycle arrest in human K562 cells assessed as accumulation at G2/M phase at 1.5 uM after 24 hrs by flow cytometry; assay type: functional
K562 [2] = experiment: Cell cycle arrest in human K562 cells assessed as accumulation at S phase at 1.5 uM after 24 hrs by flow cytometry; assay type: functional
[3] = Inhibition of bovine brain tubulin polymerization for 20 mins; design: species or system Bos taurus
In short: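 Bovine brain tubulin (10 µM) preincubated with varying compound concentrations in glutamate buffer at 30 °C, then cooled to 0 °C. GTP added and mixtures warmed to 30 °C in cuvettes while assembly was followed by turbidity. IC50 is the concentration that halves the extent of assembly after 20 min.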

K562 [4] = experiment: Cell cycle arrest in human K562 cells assessed as accumulation at G0/G1 phase at 1.5 uM after 24 hrs by flow cytometry; assay type: functional
K562 [5] = experiment: Cell cycle arrest in human K562 cells assessed as accumulation at S phase at 2.2 uM after 24 hrs by flow cytometry; assay type: functional
K562 [6] = experiment: Cell cycle arrest in human K562 cells assessed as accumulation at G2/M phase at 2.2 uM after 24 hrs by flow cytometry; assay type: functional
K562 [7] = experiment: Cell cycle arrest in human K562 cells assessed as accumulation at G0/G1 phase at 2.2 uM after 24 hrs by flow cytometry; assay type: functional
K562 [8] = experiment: Cell cycle arrest in human K562 cells assessed as accumulation at S phase at 1.3 uM after 24 hrs by flow cytometry; assay type: functional
K562 [9] = experiment: Cell cycle arrest in human K562 cells assessed as accumulation at G0/G1phase at 1.3 uM after 24 hrs by flow cytometry; assay type: functional
K562 [10] = experiment: Cell cycle arrest in human K562 cells assessed as accumulation at G2/M phase at 1.3 uM after 24 hrs by flow cytometry; assay type: functional
K562 [11] = experiment: Cell cycle arrest in human K562 cells assessed as accumulation at G0/G1 phase at 1.0 uM after 24 hrs by flow cytometry; assay type: functional
K562 [12] = experiment: Cell cycle arrest in human K562 cells assessed as accumulation at S phase at 1.0 uM after 24 hrs by flow cytometry; assay type: functional
K562 [13] = experiment: Cell cycle arrest in human K562 cells assessed as accumulation at G2/M phase at 1.0 uM after 24 hrs by flow cytometry; assay type: functional
K562 [14] = experiment: Cell cycle arrest in human K562 cells assessed as accumulation at G2/M phase at 2.1 uM after 24 hrs by flow cytometry; assay type: functional
K562 [15] = experiment: Cell cycle arrest in human K562 cells assessed as accumulation at S phase at 2.1uM after 24 hrs by flow cytometry; assay type: functional
K562 [16] = experiment: Cell cycle arrest in human K562 cells assessed as accumulation at G0/G1 phase at 2.1uM after 24 hrs by flow cytometry; assay type: functional
K562 [17] = experiment: Cell cycle arrest in human K562 cells assessed as accumulation at S phase at 1.7 uM after 24 hrs by flow cytometry; assay type: functional
K562 [18] = experiment: Cell cycle arrest in human K562 cells assessed as accumulation at G2/M phase at 1.7 uM after 24 hrs by flow cytometry; assay type: functional
K562 [19] = experiment: Cell cycle arrest in human K562 cells assessed as accumulation at G0/G1 phase at 1.7 uM after 24 hrs by flow cytometry; assay type: functional
K562 [20] = experiment: Cell cycle arrest in human K562 cells assessed as accumulation at S phase at 1.4 uM after 24 hrs by flow cytometry; assay type: functional
K562 [21] = experiment: Cell cycle arrest in human K562 cells assessed as accumulation at G2/M phase at 1.4 uM after 24 hrs by flow cytometry; assay type: functional
K562 [22] = experiment: Cell cycle arrest in human K562 cells assessed as accumulation at G0/G1 phase at 1.4 uM after 24 hrs by flow cytometry; assay type: functional

Structure (SMILES)	IC50 (HeLa) [µM]	IC50 (FM3A) [µM]	IC50 (MOLT-4) [µM]	IC50 (L1210) [µM]	IC50 (CCRF-CEM) [µM]	inhibition (Bos taurus) [%]	IC50 [3] [µM]	also measured
COc1cc(C(=O)/C=C/c2ccccc2)cc(OC)c1OC	> 10	> 10	> 10	> 10	> 10			
COc1ccccc1-c1ccc(C(=O)c2cc(OC)c(OC)c(OC)c2)s1	0.16	0.44	0.18	0.51	0.37	74	1.3	Activity (K562 [1]): 62%; Activity (K562 [2]): 31%; Activity (K562 [4]): 12%
COc1ccc(/C=C/C(=O)c2cc(OC)c(OC)c(OC)c2)cc1	1.3	8.4	1.4	2.8	1.5			
COc1cc(C(=O)c2ccc(-c3ccc([N+](=O)[O-])cc3)s2)cc(OC)c1OC	> 10	> 10	> 10	> 10	> 10			
COc1cc(C(=O)c2ccc(-c3ccc(Cl)cc3)s2)cc(OC)c1OC	1.5	4.6	1.3	2.2	2.3			
COc1cc(C(=O)c2ccc(-c3ccccc3Cl)s2)cc(OC)c1OC	1.6	1.7	1	0.75	0.49			
COc1cc(C(=O)c2ccc(-c3ccc(F)cc3)s2)cc(OC)c1OC	0.3	1.1	0.4	0.59	0.56	66	1.1	Activity (K562 [5]): 31%; Activity (K562 [6]): 21%; Activity (K562 [7]): 48%
COc1ccc(/C=C\c2cc(OC)c(OC)c(OC)c2)cc1O [COMBRETASTATIN A4]							1.4	
COc1cc(C(=O)/C=C/c2ccc(Cl)cc2)cc(OC)c1OC	> 10	> 10	> 10	> 10	> 10			
COc1cc(C(=O)c2ccc(-c3ccccc3)s2)cc(OC)c1OC	0.31	0.46	0.4	0.56	0.48	74	1.5	Activity (K562 [8]): 48%; Activity (K562 [9]): 34%; Activity (K562 [10]): 18%
COc1cccc(-c2ccc(C(=O)c3cc(OC)c(OC)c(OC)c3)s2)c1	1.4	2.4	1.8	2.5	2			
COc1ccccc1/C=C/C(=O)c1cc(OC)c(OC)c(OC)c1	1.4	7.9	1.9	2.1	1.8			
COc1cccc(/C=C/C(=O)c2cc(OC)c(OC)c(OC)c2)c1	3.7	11	3.1	4.3	2.2			
COc1cc(C(=O)/C=C/c2ccc(F)cc2)cc(OC)c1OC	> 10	> 10	> 10	> 10	> 10			
COc1ccc(/C=C/C(=O)c2cc(OC)c(OC)c(OC)c2)cc1OC	2	10	3.1	8.1	1.9			
COc1cc(C(=O)c2ccc(-c3ccccc3F)s2)cc(OC)c1OC	1.4	0.87	0.33	0.52	0.48	66	2	Activity (K562 [11]): 8%; Activity (K562 [12]): 11%; Activity (K562 [13]): 81%
COc1ccc(-c2ccc(C(=O)c3cc(OC)c(OC)c(OC)c3)s2)cc1	1	2.4	0.46	2.3	2.2			
COc1ccc(-c2ccc(C(=O)c3cc(OC)c(OC)c(OC)c3)s2)cc1OC	0.5	0.96	0.38	0.52	0.54	28	3	Activity (K562 [14]): 57%; Activity (K562 [15]): 27%; Activity (K562 [16]): 16%
COc1cc(C(=O)c2ccc(-c3cccc(F)c3)s2)cc(OC)c1OC	1.7	5.6	1.2	2.4	2.1			
COc1cc(C(=O)c2ccc(-c3ccsc3)s2)cc(OC)c1OC	1.1	1.8	0.37	1.3	1.3			
COc1cc(C(=O)c2ccc(-c3cccs3)s2)cc(OC)c1OC	0.47	0.46	0.3	0.53	0.43	82	0.8	Activity (K562 [17]): 17%; Activity (K562 [18]): 75%; Activity (K562 [19]): 8%
COc1cc(C(=O)c2ccc(-c3cccc([N+](=O)[O-])c3)s2)cc(OC)c1OC	1.4	2.4	1.7	2.1	1.8			
COc1cc(C(=O)c2ccc(-c3ccc(C)cc3)s2)cc(OC)c1OC	0.41	0.47	0.38	0.49	0.36	74	0.8	Activity (K562 [20]): 7%; Activity (K562 [21]): 85%; Activity (K562 [22]): 8%
